Most compounds without a hit are left out; they make up all but 4% or so of the library.
KCNK9 inh – blocks the human KCNK9 two-pore domain potassium channel; 1.2% of 310,000 active; HEK293 KCNK9, FluxOR thallium flux fluorescence; active compounds read low; B-score at 10 µM;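 active = ratio B-score over 3 SD below the library mean, with starting fluorescence within 5 SD of its mean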;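 note: negative B-score means less thallium flux so channel inhibition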
hERG rescue – shields human hERG channel from block by proarrhythmic agents | Q12809 | CHO-hERG, FluxOR thallium flux, dofetilide IC70 present | activation (rescue from dofetilide block), less the hit threshold, % at 10 µM | 0.51% of 310,000 active;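 active = activation above the mean of controls blocked by dofetilide plus 5 SD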;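 note: thallium influx through hERG after potassium depolarization seen as dye fluorescence rise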
KCNK3 block – human KCNK3 channel inhibition, primary screen. O14649. B-score at 10 µM. CHO-KCNK3 thallium flux, FluxOR fluorescence; active compounds read low. 0.84% of 340,000 active;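 active = B-score under library mean minus 4 SD, starting fluorescence ratio at most library mean plus 5 SD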;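 note: more negative B-score means stronger inhibition of thallium flux through KCNK3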
PHOSPHO1 inh – inhibitors of human PHOSPHO1 phosphatase. Q8TCT1. 1.1% of 290,000 active. recombinant PHOSPHO1, absorbance phosphatase assay. inhibition, % at 13.3 µM; in the data active = inhibition above about 60%
Target sequence (Q8TCT1 whole entry, looked up): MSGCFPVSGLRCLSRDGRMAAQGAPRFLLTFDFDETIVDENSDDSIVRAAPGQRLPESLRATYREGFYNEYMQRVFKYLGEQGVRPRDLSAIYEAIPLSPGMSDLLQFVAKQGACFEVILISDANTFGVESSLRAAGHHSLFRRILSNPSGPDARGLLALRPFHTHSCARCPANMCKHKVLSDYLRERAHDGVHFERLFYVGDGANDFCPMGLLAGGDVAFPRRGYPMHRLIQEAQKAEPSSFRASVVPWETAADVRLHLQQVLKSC
KCNQ1 block – human KCNQ1 channel inhibition; CHO-K1 KCNQ1, FluxOR thallium flux fluorescence; active compounds read high; 1.3% of 310,000 active; B-score at 10 µM;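 active = compounds whose thallium flux B-score, printed positive for inhibition, exceeds three library SD while starting fluorescence stays within three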;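 note: channel opened by potassium depolarization with thallium stimulus after 20 min compound exposure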
KCNQ1 pot – human KCNQ1 channel potentiation or activation; P51787; CHO-K1 KCNQ1, thallium flux FluxOR fluorescence; active compounds read high; B-score at 10 µM; 0.35% of 310,000 active; AID 2648;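 active = fluorescence ratio B-score, a plate-corrected score, at least three library SD, with initial intensity B-score within 5 SD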
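Medium – assay buffer, equal DMSO in all wells · Material – CHO-K1 cell line with stable KCNQ1 potassium channel expression · Signal – kinetic FluxOR thallium fluorescence, 10-s 1-Hz baseline, 110-s post-stimulus read · Compound – single concentration per compound, DMSO matched to controls · Schedule – 37 °C overnight plating, 90-min dark dye load, 20-min compound pretreatment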
* hit, by the source's call; i = inactive; nt = no result shown.

SMILES	KCNK9 inh	hERG rescue	KCNK3 block	PHOSPHO1 inh	KCNQ1 block	KCNQ1 pot
CC(C)n1c(N2CCN(S(=O)(=O)c3cccc([N+](=O)[O-])c3)CC2)nc2ccccc21	i	-3	i	61*	i	i
COc1ccccc1NS(=O)(=O)c1cccc(C(=O)N/N=C/c2ccc([N+](=O)[O-])o2)c1	nt	nt	i	nt	nt	nt
COc1ccccc1C(=O)NC(=S)NNC(=O)c1sc2ccccc2c1Cl	i	86*	i	-14	i	46*
O=C(CSc1ccc(-c2ccccc2)nn1)N1CCCCC1	i	40*	i	-1	i	i
O=C(NC(=S)Nc1cccc(Cl)c1N1CCOCC1)c1cccs1	i	17*	i	-45	i	i
CC(C)NC(=O)Cn1c(SCC(=O)N2CCCc3ccccc32)nc2ccccc21	i	-11	i	6	i	i
CCOC(=O)c1c(-c2ccc(C)o2)csc1NC(=O)COC(=O)c1cccs1	-6.7*	-24	i	-10	i	i
O=C(NC(=S)Nc1ccc2c(c1)OCCO2)c1ccccc1	i	-10	i	-7	i	i
Cc1ccc(-c2cc(C(=O)N3CCN(c4ncccn4)CC3)c3ccccc3n2)cc1	i	-25	i	69*	i	i
COc1cccc(OCc2nnc(SCc3cc(=O)[nH]c4ccccc34)o2)c1	i	-4	i	5	i	i
Cc1[nH]c2ccc(-c3n[nH]c(=S)n3C)cc2c1C	i	-3	i	98*	i	i
Cc1cc(=O)oc2cc(OCC(=O)Nc3ccc(N4CCC(C)CC4)cc3)ccc12	i	-8	i	27	i	i
CCOC(=O)CC(=O)CSc1ccc2nnc(-c3ccc(C)cc3)n2n1	i	-7	i	68*	i	i
CCOC(=O)c1cc(-c2ccccc2)sc1N	i	-5	i	-26	i	i
Cc1[nH]c2ccccc2c1NC(=O)CN1CCN(Cc2ccc3c(c2)OCO3)CC1	i	-4	nt	97*	i	i
Cc1ccc(NC(=O)c2cc3ccccc3o2)cc1Cl	i	-4	i	29	i	i
COc1ccc(CC(=O)Nc2nc3ccccc3[nH]2)cc1	i	-6	i	-1	i	i
Nc1nc(N)c(N=Nc2ccc(C(=O)O)cc2)c(N)n1	i	-7	i	15	i	11*
CSc1nnc2n(C)c3c(c(=O)n12)C1(CCCC1)Cc1ccccc1-3	-7.2*	-20	i	18	i	i
COc1ccccc1CN(Cc1cccnc1)S(=O)(=O)c1ccc(-n2cnnn2)c(OC)c1	i	-11	i	45	i	i
CCc1cc(/C(Cc2ccc3ccccc3n2)=N\O)c(O)cc1O	i	-11	i	24	i	i
CN(Cc1ccccc1)C(=O)c1cc(-c2ccc(Br)cc2)on1	i	-8	i	-23	i	i
COc1ccc(C(C(=O)NC2CCCCC2)N(Cc2cccs2)C(=O)Cc2c[nH]c3ccccc23)cc1 (centres undefined)	-7.3*	-9	i	41	i	i
O=C(COc1ccc(Cl)cc1Cl)NNC(=S)Nc1ccc(F)cc1	i	-10	i	71*	i	i
COc1ccc(NC(=O)CCN2C(=O)c3ccc([N+](=O)[O-])cc3C2=O)c(OC)c1	i	-4	i	-11	i	i
SMILES	KCNK9 inh	hERG rescue	KCNK3 block	PHOSPHO1 inh	KCNQ1 block	KCNQ1 pot
Cc1noc(NS(=O)(=O)c2ccc(NC(=O)COc3ccc(C#N)cc3)cc2)c1C	nt	nt	i	nt	nt	nt
COc1ccccc1NC(=O)COc1ccc(Br)cc1CNCCCN1CCOCC1	i	-13	i	70*	i	i
CC1=NNC(=O)C1CCC(=O)N/N=C/c1c(Cl)cccc1Cl (centres undefined)	i	-6	i	65*	i	i
CN(C)S(=O)(=O)c1cccc(COC(=O)Cc2c(F)cccc2Cl)c1	i	-11	i	23	i	i
CCOc1ccc(-n2cc(-c3ccccc3)c3c(=S)nc[nH]c32)cc1	i	-2	i	-13	i	39*
Cn1c(CN2CCOCC2)nc2cc(NC(=O)COc3ccc([N+](=O)[O-])cc3)ccc21	i	-8	i	38	i	i
COC(=O)CNC(c1ccccc1)c1cc(Br)ccc1NS(=O)(=O)c1ccccc1 (centres undefined)	-6.6*	-7	i	-22	i	i
Cc1cccc(CCNC(=O)CCS(=O)(=O)c2cc3c(cc2Cl)NC(=O)CO3)c1	i	0	i	15	i	i
O=C(Nc1ccc(S(=O)(=O)N2CCCC2)cc1)c1cccs1	i	-4	i	60*	i	i
CC(C)CCN(N=O)[C@@H](Cc1ccccc1)CN(N=O)[C@@H](Cc1ccccc1)CN(C)N=O	i	-16	i	-3	i	i
Cn1c(SCC(=O)Nc2ccc3nc(SCC(=O)NC4CC4)sc3c2)nnc1-c1ccccc1	i	-7	i	-4	i	i
CCN(c1ccc(NC(=O)CSc2nnc3nc(C)cc(C)n23)cc1)C(C)C	i	-9	i	73*	i	i
O=[N+]([O-])c1cccc(NC(=S)NCCc2ccccc2)c1	i	-15	i	-6	8*	i
CCN1CCN(Cc2ccc(NC(=O)c3cc(NC(=O)c4cc5cccc(OC)c5o4)cc(OC)c3)cc2C(F)(F)F)CC1	i	-33	i	-3	i	i
CCOC(=O)C1C(C(=O)OC)=C(c2ccc(F)cc2)c2ccccc2N1S(=O)(=O)C(F)(F)F (centres undefined)	nt	nt	i	nt	nt	nt
CC(Oc1ccc2c3c(c(=O)oc2c1)CCCC3)C(=O)NC1CC(C)(C)NC(C)(C)C1 (centres undefined)	i	-3	i	47	i	i
O=[N+]([O-])c1sccc1CS(=O)(=O)c1ccccc1	i	-2	i	12	i	i
Oc1ccc(C=NN=Cc2ccco2)c(O)c1	nt	nt	i	nt	nt	nt
CC(/C=N/n1c(-c2ccc(Cl)cc2)n[nH]c1=S)=C\c1ccco1	i	3	i	-25	i	9*
CCSc1nnc(-c2ccc(C)cc2)c2ccccc12	-7*	-12	i	-24	i	i
Cc1nc(NC(=O)c2ccc(F)cc2)nc2cc3c(cc12)OCO3	i	-2	i	15	i	i

Screening results deposited in PubChem by several laboratories.
